# Data as given in ChEMBL document CHEMBL4373706, “Discovery of Inhibitors of Aurora/PLK Targets as Anticancer Agents” (J Med Chem, 2019).
# Calls of active or inactive are those of the source. The calls are words filed in the database; no cut-off is given here.
# Assays:
# [1] = system: HCT-116; assay: Antiproliferative activity against human HCT116 cells measured after 96 hrs by Brdu incorporation-based ELISA; assay type: functional, cell-based; conditions: HCT-116, 96 h
# [2] = system: HCT-116; assay: Inhibition of colony formation in human HCT116 cells at 10 uM incubated for 48 hrs followed by supplemented with fresh medium every 3 days for 2 weeks by crystal violet staining-based assay; assay type: functional, cell-based
# [3] = system: HCT-116; assay: Induction of apoptosis in human HCT116 cells assessed as increase in apoptotic index at 1 to 10 uM measured after 48 hrs by Annexin V-FITC/propidium iodide staining-based flow cytometry; assay type: functional, cell-based
# [4] = system: HCT-116; assay: Antitumor activity against human HCT116 cells xenografted in BALB/c mouse assessed as survival rate at 10 mg/kg, iv administered every 3 days for 60 days relative to control; assay type: functional; conditions: HCT-116, iv
# [5] = system: HCT-116; assay: Antiproliferative activity against human HCT116 cells measured after 48 hrs by MTT assay; assay type: functional, cell-based
# In short: (§1)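 Cells were exposed to a range of compound concentrations for 48 h. MTT reagent was then added and absorbance read at 490 nm. Viability was normalized to vehicle control set as 100%, from n = 3 independent experiments, and IC50 was taken from the dose–response curves.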
# [6] = system: MCF7; assay: Antiproliferative activity against human MCF7 cells measured after 48 hrs by MTT assay; assay type: functional, cell-based; in short: as §1
# [7] = system: A549; assay: Antiproliferative activity against human A549 cells measured after 48 hrs by MTT assay; assay type: functional, cell-based; in short: as §1
# [8] = system: Calu-6; assay: Antiproliferative activity against human Calu6 cells measured after 48 hrs by MTT assay; assay type: functional, cell-based; in short: as §1
SMILES,IC50 [1] [µM],inhibition [2],Activity [3],survival at 10 mg/kg [4] [%],Activity [5],Activity [6],Activity [7],Activity [8]
COc1cc(Nc2ncc3c(n2)-c2ccc(Cl)cc2C(c2c(F)cccc2OC)=NC3)ccc1C(=O)O [ALISERTIB],32,inactive,Active,–,–,–,–,–
O=c1[nH]cc(F)c(=O)[nH]1 [FLUOROURACIL],–,–,–,30,–,–,–,–
CC[C@@H]1C(=O)N(C)c2cnc(Nc3ccc(C(=O)NC4CCN(C)CC4)cc3OC)nc2N1C1CCCC1,–,inactive,Active,–,–,–,–,–
O=C(Nc1ccc2cc(C(=O)NC3CCCCC3)ccc2c1)c1ccc(F)cc1,–,–,–,–,Active,Active,Active,Active
COc1ccc(C(=O)Nc2ccc3cc(C(=O)NC4CC4)ccc3c2)cc1,–,–,–,–,Active,Active,Active,Active
